# TAAR1 antagonist: human TAAR1 antagonism | CHO RD-HGA16 TAAR1, Fluo-8 calcium fluorescence, antagonist | inhibition, % at 3 µM | actives 1.5% (n = 360,000) | AID 624466;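 active = inhibition above a per-plate cutoff, the mean inhibition of test compounds on that plate plus 3 SD, cut at about 49% in these data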;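 also: 0% = DMSO plus EC80 beta-PEA response and 100% = DMSO alone without agonist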
# Target sequence (Q96RJ0 whole entry, looked up): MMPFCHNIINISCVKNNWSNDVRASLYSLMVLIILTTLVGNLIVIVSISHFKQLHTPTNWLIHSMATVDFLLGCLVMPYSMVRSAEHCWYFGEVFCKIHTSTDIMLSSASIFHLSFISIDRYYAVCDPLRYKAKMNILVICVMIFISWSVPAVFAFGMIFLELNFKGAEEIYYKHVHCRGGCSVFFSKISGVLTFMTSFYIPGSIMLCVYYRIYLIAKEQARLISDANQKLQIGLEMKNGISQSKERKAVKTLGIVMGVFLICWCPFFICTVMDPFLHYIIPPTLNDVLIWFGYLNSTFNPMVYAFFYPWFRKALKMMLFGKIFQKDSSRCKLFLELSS
#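 Assay system: CHO-derived RD-HGA16 cells stably expressing human TAAR1 plus Gα16. Timing: 140 s kinetic read after compound, 140 s after agonist. Technique: kinetic Fluo-8 calcium fluorescence measurement. Measure: % inhibition of agonist calcium response.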
# rCAG RNA binder: molecules binding r(CAG) RNA repeats. r(CAG) RNA repeat, TO-PRO-1 dye displacement fluorescence. inhibition, % at 3 µM. actives 1.3% (n = 370,000);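 active = inhibition above the plate cutoff, the mean of all test compounds on that plate plus 3 SD, cut at about 35% in these data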;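 also: 0% = DMSO alone and 100% = 100 µM mitoxantrone as full dye displacement; higher means more dye released from RNA so lower well fluorescence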
# HCV core dimer: HCV core protein dimerization inhibition; TR-FRET GST/Flag-core106 dimerization, 1536-well; inhibition, % at 5 µM; actives 0.33% (n = 300,000); AID 1899;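 active = inhibition above the mean of all tested compounds plus 3 SD, set per screening campaign, cut at about 45% in these data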
#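 Material: GST/Flag-tagged HCV core106 proteins. Incubation: 4 h, 22.5 °C incubation. Read-out basis: inhibition (%) from 671 over 617 nm ratio. Measured by: TR-FRET, excitation 340 nm, emission 617 and 671 nm.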
# TAAR1 ag: human TAAR1 agonism | Q96RJ0 | AID 624467 | actives 0.99% (n = 360,000) | CHO RD-HGA16 TAAR1, Fluo-8 calcium fluorescence; vehicle wells 0%, saturating PEA agonist 100% | activation, % at 3 µM;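 active = activation above the mean activation of all test compounds in the run plus 3 SD, cut at about 38% in these data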
#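 Test system: RD-HGA16 (CHO) cells co-expressing Gα16 and hTAAR1; dosing: one-point dosing at 3 µM (nominal); timing: 17-24 h seeding, 75 min 37 °C dye, 30 min RT; signal: kinetic Fluo-8 calcium fluorescence; read-out basis: % activation relative to PEA EC100 response; controls: DMSO and PEA EC100; replicates: n 1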
# NS3 helicase inh: HCV NS3 helicase inhibition. AID 1800. inhibition, % at 10.9 µM. NS3 helicase DNA unwinding, Cy5 molecular beacon fluorescence. actives 0.56% (n = 290,000);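 active = inhibition above the mean of all tested compounds plus 3 SD, set per campaign, cut at about 35% in these data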;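 also: 0% = DMSO wells and 100% = thioflavine S control wells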
#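 Compound dosing – single dose, 10.9 µM nominal final, DMSO 0.8% final · System – NS3 helicase fragment of HCV · Buffer or medium – MOPS pH 6.5, MgCl2, DTT, Tween20, BSA · Signal – Cy5 beacon fluorescence read at start and 1 h · Also added – annealed dual-labelled DNA beacon duplex, ATP-started · Schedule – 1 h at 25 °C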
# rCAG binder conf: r(CAG) RNA repeat binding, confirmation; inhibition, % at 3 µM; actives 70% (n = 4,300); shares compounds with rCAG RNA binder; TO-PRO-1 dye displacement fluorescence; AID 652065;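 active = inhibition above a per-plate cutoff, the mean inhibition of sample wells plus 3 SD, cut at about 35% in these data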;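 also: loss of TO-PRO-1 fluorescence as compound displaces dye from 1x1 AA loop RNA; 0% = DMSO only wells and 100% = 100 µM mitoxantrone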
# dCAG dye counter: counter-screen for rCAG RNA binders: DNA CAG dye complex inhibitors; d(CAG) DNA oligo TO-PRO-1 dye displacement, fluorescence; shares compounds with rCAG RNA binder; inhibition, % at 3 µM; actives 94% (n = 4,300);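 active = inhibition above its plate's cutoff, the mean test-well inhibition plus 3 SD, cut at about 4.8% in these data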;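 also: 0% = DNA dye mix with DMSO and 100% = 100 µM mitoxantrone; hits displace the dye from DNA and so lower well fluorescence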
# dCAG dye DR: DNA CAG dye complex inhibition, dose response counter-screen; actives 20% (n = 250); shares compounds with rCAG RNA binder; IC50, µM; DNA CAG/GTC duplex TO-PRO-1 dye displacement fluorescence; in the data active = IC50 below about 10 µM
# Starred values were filed as active, the others as inactive; . = no result shown. An excerpt weighted towards active compounds, which were near 3.7% of everything screened.
SMILES,TAAR1 antagonist,rCAG RNA binder,HCV core dimer,TAAR1 ag,NS3 helicase inh,rCAG binder conf,dCAG dye counter,others
O=C(CCCN1C(=O)C(=Cc2ccc3c(c2)OCO3)SC1=S)Nc1ccc(C(=O)O)c(O)c1,-1,77*,.,-1,.,78*,45*,
COC(=O)[C@]12C[C@H](CC(=O)NCc3cccc(C(F)(F)F)c3)C(=O)N(CCc3ccc(OC)c(OC)c3)C1=C[C@H](C1CCCC1)O[C@@H]2C,.,2,.,.,.,.,.,
COc1ccc(-c2csc(NC(=O)CSc3nc4ccccc4c(=O)[nH]3)n2)cc1,2,38*,19,-3,12,57*,22*,
Cc1ccc([N+](=O)[O-])cc1N(CC(=O)Nc1ccc(S(=O)(=O)Nc2cccc(C(F)(F)F)c2)cc1)S(C)(=O)=O,5,58*,7,5,-35,56*,18*,
O=C(/C=C/c1ccc([N+](=O)[O-])cc1)/C=C/c1ccco1,-5,47*,-24,2,-1,25,12*,
Cc1onc(-c2ccccc2)c1C(=O)NC(=S)NNC(=O)c1cc(-c2ccc(F)cc2)n[nH]1,-6,68*,5,1,30,71*,31*,dCAG dye DR=>30
CCCCCCCCN1C(=O)[C@@H](CC(=O)NCCCOCCCC)C[C@@]2(C(=O)OC)C1=C[C@H](C1CCCC1)O[C@@H]2C,-16,3,.,-2,.,.,.,
COc1cccc(-c2sc3ccccc3c2-c2ccc(OCCN3CCCC3)cc2)c1,23,2,.,10,.,.,.,
COC(=O)c1cc2c(c3c4cc(OC)ccc4n(S(=O)(=O)c4ccc(OC)cc4)c13)C(=O)N(C1CCCCC1)C2,-23,10,.,0,.,.,.,
O=C(CSc1nnc(SCc2cccc3ccccc23)s1)Nc1ccc(S(=O)(=O)Nc2nccs2)cc1,.,80*,.,.,.,77*,43*,
COc1ccc(NS(=O)(=O)c2cccc(C(=O)NN=Cc3cc(Br)c(O)c(Br)c3)c2)cc1,-10,39*,.,-1,.,43*,17*,
O=C(c1cc(F)ccc1F)N1CCCC(c2nc(-c3cccs3)no2)C1 (stereo not drawn),.,1,.,.,.,.,.,
O=S(=O)(Nc1nc(-c2ccccc2)cs1)c1cccc(C(F)(F)F)c1,1,78*,-16,-3,-16,57*,22*,
COC(=O)[C@]12C[C@H](CC(=O)NCCC(C)C)C(=O)N(CCc3ccc(OC)c(OC)c3)C1=C[C@H](COCc1ccccc1)O[C@@H]2C,.,1,.,.,.,.,.,
COc1ccc(/C=C2\S/C(=N/S(=O)(=O)c3cccs3)NC2=O)cc1,-5,73*,2,-1,10,50*,16*,
CC(=O)N1CCCc2cc(S(=O)(=O)N3CCCC(C(=O)N4CCN(c5ccccc5)CC4)C3)ccc21 (stereo not drawn),33,-4,6,11,-7,.,.,
CC(C(=O)Nc1ccc2c(c1)OCO2)c1ccc([N+](=O)[O-])cc1 (stereo not drawn),15,0,0,37,-9,.,.,
O=C(N[C@@H](Cc1cccnc1)C(=O)N1CCC[C@H]1C(=O)NC1CCCC1)c1ccc(Cl)c(Cl)c1,-16,-1,.,2,.,.,.,
Cc1ccc2c(c1)C1CS(=O)(=O)N(C3CCCC3)CN1C2 (stereo not drawn),.,7,.,.,.,.,.,
O=S(=O)(O)c1cc(O)c(N=Nc2ccc(O)cc2O)c2ccccc12,-4,65*,.,0,.,94*,67*,
O=S(=O)(Nc1nc2ccccc2nc1N1CCc2ccccc2C1)c1ccc(Cl)cc1,-49,13,10,20,6,.,.,
Cc1ccccc1N1C(S)=C(C#N)C(=O)NC1c1ccco1 (stereo not drawn),12,20,42,2,26,.,.,
CCC(CC)(CC(=O)Nc1cccc(/C=C/c2nc(C3CCC3)cs2)c1)C(=O)O,.,46*,.,.,.,55*,18*,
COc1ccc(NS(=O)(=O)c2ccc(O)c(C(=O)OCC(=O)Nc3ccc4c(c3)OCCO4)c2)cc1,19,38*,7,7,23,28,11*,
Cc1ccc(C)n1/N=C1/NC(=O)CS1,4,36*,10,1,32,20,9.9*,
SMILES,TAAR1 antagonist,rCAG RNA binder,HCV core dimer,TAAR1 ag,NS3 helicase inh,rCAG binder conf,dCAG dye counter,others
COc1cc(/C=C2\C(=N)N3N=C(S(C)(=O)=O)SC3=NC2=O)cc(OC)c1OCCOc1ccccc1C,7,55*,23,0,0,92*,81*,
CCCCNC(=O)C1(C(=O)C2CC2)CC(c2ccccc2C(F)(F)F)=NO1 (stereo not drawn),.,0,.,.,.,.,.,
O=C(COC(=O)c1cc(S(=O)(=O)Nc2ccccc2Cl)ccc1O)Nc1nc2ccccc2s1,13,43*,.,3,4,69*,31*,
Fc1cccc(Cc2c(-c3ccc(Cl)cc3)nc3ccc(Br)cn23)c1,8,49*,.,-1,.,14,4.6*,
COc1cccc(-c2nnc(SCC(=O)Nc3ccc(OCc4ccccc4)cc3)n2Cc2ccco2)c1,.,10,.,.,.,.,.,
O=C(CSc1nc2ccccc2nc1N1CCCCC1)N1CCN(S(=O)(=O)c2ccccc2)CC1,.,9,.,.,.,.,.,
CCOC(=O)c1c(C)[nH]c(C(=O)OCC(O)=C(C#N)c2nc3ccccc3[nH]2)c1C,-5,42*,.,3,.,31,14*,
CC(C)(C)C(=O)NC1=NN(c2c(Cl)cc(Cl)cc2Cl)C(=O)C1,13,44*,2,8,30,5,4,
CCOC(=O)[C@@]12CCCC=C1N(CCc1ccc(Cl)cc1)C(=O)[C@H]2CC(=O)N1CCC(c2ccccc2)CC1,.,6,.,.,.,.,.,
CCOC(=O)Oc1ccc2oc(=O)cc(C)c2c1,-9,2,-7,6,6,.,.,
N#Cc1cc(C(=O)c2ccccc2OCC(=O)Nc2ccccc2)cn(C2CCCCC2)c1=O,-1,0,-16,9,-6,.,.,
Cc1cc(C)c(O)c(C(=O)CC2CC(=O)NC(=O)C2)c1,10,-1,.,0,.,.,.,
CC(=O)c1cc(-c2ccc(Oc3ccccc3)cc2)c(=O)n2c1CCC2,.,4,.,.,.,.,.,
N#Cc1c(=O)c2nc(NCCCO)ncc2n2c(=O)c3ccccc3[nH]c12,-1,41*,8,0,0,67*,26*,dCAG dye DR=5.4*
N#Cc1c(SCC(=O)Nc2nc3ccccc3s2)sc2c(O)cc(=O)[nH]c12,-20,63*,.,1,.,60*,26*,dCAG dye DR=9.3*
O=C(Nc1ccc(NC(=O)C2CC2)cn1)c1ccccc1,11,-1,-2,-1,4,.,.,
COc1cc2cccc(OC)c(=O)c2c(O)c1OC,-11,-4,-24,8,2,.,.,

# High-throughput results from PubChem.
